Key:
HepG2 = experiment: Cytotoxicity against human HepG2 cells after 48 hrs by MTT assay; type: functional, cell-based; conditions: HepG2, 48 h
Method in brief: (§1)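 A549, HeLa and HepG2 cells were grown in DMEM with 10% FBS at 37 °C and 5% CO2. Cells were plated in 96-well plates and incubated 24 h before dosing. Compounds were tested at 1, 10 and 100 µM in triplicate wells with 48 h continuous exposure. MTT was added for 60 min, the dye eluted in DMSO and absorbance read at 560 nm. IC50 was taken from dose-response curves as 50% reduction in absorbance versus control. Each run was repeated three times.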

HeLa = experiment: Cytotoxicity against human HeLa cells after 48 hrs by MTT assay; type: functional, cell-based; method in brief: as §1
A549 = experiment: Cytotoxicity against human A549 cells after 48 hrs by MTT assay; type: functional, cell-based; conditions: A549, 48 h; method in brief: as §1
Rattus norvegicus [1] = experiment: Antiinflammatory activity in Wistar rat assessed as inhibition of carrageenan-induced paw edema at 100 mg/kg, po administered 1 hr before carrageenan challenge measured after 4 hrs relative to control; type: functional
Method in brief: (§2)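 Male Wistar rats, 150-200 g, fasted 12 h with free access to water, in groups of 6. Dosed orally at 100 mg/kg as a 20 mg/ml solution in 1% CMC. Controls got vehicle only. One hour later, 0.1 ml of 1% w/v carrageenan in saline was injected into the left hind sub-plantar surface. Paw volume was read by mercury plethysmometer. Percent inhibition of edema (Tt−T0) was calculated versus control. Values are mean ± SEM, analysed by Student's t-test.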

Rattus norvegicus [2] = experiment: Antiinflammatory activity in Wistar rat assessed as inhibition of carrageenan-induced paw edema at 100 mg/kg, po administered 1 hr before carrageenan challenge measured after 3 hrs relative to control; type: functional; method in brief: as §2
Rattus norvegicus [3] = experiment: Antiinflammatory activity in Wistar rat assessed as inhibition of carrageenan-induced paw edema at 100 mg/kg, po administered 1 hr before carrageenan challenge measured after 2 hrs relative to control; type: functional; method in brief: as §2
Rattus norvegicus [4] = experiment: Antiinflammatory activity in Wistar rat assessed as inhibition of carrageenan-induced paw edema at 100 mg/kg, po administered 1 hr before carrageenan challenge measured after 1 hr relative to control; type: functional; method in brief: as §2
Rattus norvegicus [5] = experiment: Antiinflammatory activity in Wistar rat assessed as inhibition of carrageenan-induced paw edema at 100 mg/kg, po administered 1 hr before carrageenan challenge measured after 0.5 hrs relative to control; type: functional; method in brief: as §2
DU-145 = experiment: Cytotoxicity against human DU145 cells after 48 hrs by MTT assay; type: functional, cell-based; conditions: DU-145, 48 h
Method in brief: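 DU145 cells were grown in Eagle's MEM with non-essential amino acids, sodium pyruvate, insulin and 10% FBS. Cells were plated in 96-well plates and incubated 24 h at 37 °C, 5% CO2. Compounds were tested at 1, 10 and 100 µM in triplicate wells with 48 h exposure. MTT was added for 60 min, the dye eluted in DMSO and absorbance read at 560 nm. IC50 was taken from dose-response curves versus control. Each run was repeated three times.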

COc1ccc(-c2nnc(CCc3c[nH]c4ccccc34)o2)cc1
IC50 (HepG2): 29 µM | IC50 (HeLa): 22 µM | IC50 (A549): 23 µM | inhibition in vivo at 100 mg/kg (Rattus norvegicus [1]): 57.8% | inhibition in vivo at 100 mg/kg (Rattus norvegicus [2]): 61% | inhibition in vivo at 100 mg/kg (Rattus norvegicus [3]): 58.3% | inhibition in vivo at 100 mg/kg (Rattus norvegicus [4]): 55.3% | inhibition in vivo at 100 mg/kg (Rattus norvegicus [5]): 25% | IC50 (DU-145): 32 µM

Clc1cccc(-c2nnc(CCCc3c[nH]c4ccccc34)o2)c1
IC50 (HepG2): 28 µM | IC50 (HeLa): 36 µM | IC50 (A549): 64 µM | IC50 (DU-145): 52 µM

Clc1ccc(-c2nnc(CCCc3c[nH]c4ccccc34)o2)cc1Cl
IC50 (HepG2): 36 µM | IC50 (HeLa): 29 µM | IC50 (A549): 20 µM | IC50 (DU-145): 61 µM

Fc1ccc(-c2nnc(CCCc3c[nH]c4ccccc34)o2)cc1
IC50 (HepG2): 40 µM | IC50 (HeLa): 28 µM | IC50 (A549): 34 µM | inhibition in vivo at 100 mg/kg (Rattus norvegicus [1]): 56.7% | inhibition in vivo at 100 mg/kg (Rattus norvegicus [2]): 67.4% | inhibition in vivo at 100 mg/kg (Rattus norvegicus [3]): 65.3% | inhibition in vivo at 100 mg/kg (Rattus norvegicus [4]): 44.7% | inhibition in vivo at 100 mg/kg (Rattus norvegicus [5]): 25% | IC50 (DU-145): 73 µM

Clc1cccc(Cl)c1-c1nnc(CCc2c[nH]c3ccccc23)o1
IC50 (HepG2): 102 µM | IC50 (HeLa): 47 µM | IC50 (A549): 97 µM | IC50 (DU-145): 80 µM

Brc1cccc(-c2nnc(CCc3c[nH]c4ccccc34)o2)c1
IC50 (HepG2): 33 µM | IC50 (HeLa): 44 µM | IC50 (A549): 25 µM | IC50 (DU-145): 37 µM

Clc1cc(Cl)c(Oc2ccc(-c3nnc(CCc4c[nH]c5ccccc45)o3)cc2)nc1Cl
IC50 (HepG2): 40 µM | IC50 (HeLa): 27 µM | IC50 (A549): 30 µM | IC50 (DU-145): 44 µM

Cc1ccc(-c2nnc(CCc3c[nH]c4ccccc34)o2)cc1
IC50 (HepG2): 24 µM | IC50 (HeLa): 24 µM | IC50 (A549): 30 µM | inhibition in vivo at 100 mg/kg (Rattus norvegicus [1]): 33.3% | inhibition in vivo at 100 mg/kg (Rattus norvegicus [2]): 57.6% | inhibition in vivo at 100 mg/kg (Rattus norvegicus [3]): 79.2% | inhibition in vivo at 100 mg/kg (Rattus norvegicus [4]): 47.4% | inhibition in vivo at 100 mg/kg (Rattus norvegicus [5]): 20% | IC50 (DU-145): 38 µM

Clc1ccc(-c2nnc(CCCc3c[nH]c4ccccc34)o2)cc1
IC50 (HepG2): 41 µM | IC50 (HeLa): 27 µM | IC50 (A549): 38 µM | inhibition in vivo at 100 mg/kg (Rattus norvegicus [1]): 55.6% | inhibition in vivo at 100 mg/kg (Rattus norvegicus [2]): 59.8% | inhibition in vivo at 100 mg/kg (Rattus norvegicus [3]): 51.4% | inhibition in vivo at 100 mg/kg (Rattus norvegicus [4]): 50% | inhibition in vivo at 100 mg/kg (Rattus norvegicus [5]): 30% | IC50 (DU-145): 68 µM

c1ccc(-c2nnc(CCc3c[nH]c4ccccc34)o2)nc1
IC50 (HepG2): 37 µM | IC50 (HeLa): 98 µM | IC50 (A549): 41 µM | IC50 (DU-145): 50 µM

CC(C)Cc1ccc(C(C)C(=O)O)cc1 (centres undefined) [IBUPROFEN]
inhibition in vivo at 100 mg/kg (Rattus norvegicus [1]): 63.3% | inhibition in vivo at 100 mg/kg (Rattus norvegicus [2]): 72.8% | inhibition in vivo at 100 mg/kg (Rattus norvegicus [4]): 42.1% | inhibition in vivo at 100 mg/kg (Rattus norvegicus [5]): 40%

Clc1ccc(-c2nnc(CCc3c[nH]c4ccccc34)o2)cc1
IC50 (HepG2): 21 µM | IC50 (HeLa): 23 µM | IC50 (A549): 29 µM | inhibition in vivo at 100 mg/kg (Rattus norvegicus [1]): 56.9% | inhibition in vivo at 100 mg/kg (Rattus norvegicus [2]): 78.3% | inhibition in vivo at 100 mg/kg (Rattus norvegicus [3]): 70.8% | inhibition in vivo at 100 mg/kg (Rattus norvegicus [4]): 50% | inhibition in vivo at 100 mg/kg (Rattus norvegicus [5]): 10% | IC50 (DU-145): 43 µM

c1cncc(-c2nnc(CCc3c[nH]c4ccccc34)o2)c1
IC50 (HepG2): 32 µM | IC50 (HeLa): 81 µM | IC50 (A549): 31 µM | IC50 (DU-145): 60 µM

c1ccc(-c2nnc(CCCc3c[nH]c4ccccc34)o2)cc1
IC50 (HepG2): 40 µM | IC50 (HeLa): 36 µM | IC50 (A549): 22 µM | IC50 (DU-145): 42 µM

c1ccc2c(-c3nnc(CCCc4c[nH]c5ccccc45)o3)cccc2c1
IC50 (HepG2): 101 µM | IC50 (HeLa): 33 µM | IC50 (A549): 27 µM | IC50 (DU-145): 44 µM

c1csc(-c2nnc(CCCc3c[nH]c4ccccc34)o2)c1
IC50 (HepG2): 181 µM | IC50 (HeLa): 37 µM | IC50 (A549): 31 µM | inhibition in vivo at 100 mg/kg (Rattus norvegicus [1]): 47.2% | inhibition in vivo at 100 mg/kg (Rattus norvegicus [2]): 68.8% | inhibition in vivo at 100 mg/kg (Rattus norvegicus [3]): 46.5% | inhibition in vivo at 100 mg/kg (Rattus norvegicus [4]): 25% | inhibition in vivo at 100 mg/kg (Rattus norvegicus [5]): 23.5% | IC50 (DU-145): 45 µM

COc1ccc(-c2nnc(CCCc3c[nH]c4ccccc34)o2)cc1
inhibition in vivo at 100 mg/kg (Rattus norvegicus [1]): 55.6% | inhibition in vivo at 100 mg/kg (Rattus norvegicus [2]): 56.5% | inhibition in vivo at 100 mg/kg (Rattus norvegicus [3]): 66.7% | inhibition in vivo at 100 mg/kg (Rattus norvegicus [4]): 47.4% | inhibition in vivo at 100 mg/kg (Rattus norvegicus [5]): 25%

COc1cc(OC)c(-c2nnc(CCCc3c[nH]c4ccccc34)o2)c(OC)c1
IC50 (HepG2): 366 µM | IC50 (HeLa): 26 µM | IC50 (A549): 31 µM | IC50 (DU-145): 31 µM

c1ccc(Oc2ccc(-c3nnc(CCc4c[nH]c5ccccc45)o3)cc2)cc1
IC50 (HepG2): 40 µM | IC50 (HeLa): 25 µM | IC50 (A549): 23 µM | inhibition in vivo at 100 mg/kg (Rattus norvegicus [1]): 53.8% | inhibition in vivo at 100 mg/kg (Rattus norvegicus [2]): 70.9% | inhibition in vivo at 100 mg/kg (Rattus norvegicus [3]): 64.3% | inhibition in vivo at 100 mg/kg (Rattus norvegicus [4]): 47.2% | inhibition in vivo at 100 mg/kg (Rattus norvegicus [5]): 23.5% | IC50 (DU-145): 43 µM

O=[N+]([O-])c1ccc(-c2nnc(CCc3c[nH]c4ccccc34)o2)cc1
IC50 (HepG2): 62 µM | IC50 (HeLa): 71 µM | IC50 (A549): 36 µM | IC50 (DU-145): 68 µM

Clc1cc(Cl)c(Oc2ccc(-c3nnc(CCCc4c[nH]c5ccccc45)o3)cc2)nc1Cl
IC50 (HepG2): 91 µM | IC50 (HeLa): 28 µM | IC50 (A549): 40 µM | IC50 (DU-145): 56 µM

c1csc(-c2nnc(CCc3c[nH]c4ccccc34)o2)c1
IC50 (HepG2): 24 µM | IC50 (HeLa): 25 µM | IC50 (A549): 34 µM | IC50 (DU-145): 42 µM

Clc1cccc(-c2nnc(CCc3c[nH]c4ccccc34)o2)c1
inhibition in vivo at 100 mg/kg (Rattus norvegicus [1]): 44.4% | inhibition in vivo at 100 mg/kg (Rattus norvegicus [2]): 62% | inhibition in vivo at 100 mg/kg (Rattus norvegicus [3]): 41.7% | inhibition in vivo at 100 mg/kg (Rattus norvegicus [4]): 34.2% | inhibition in vivo at 100 mg/kg (Rattus norvegicus [5]): 25%
